# Compound activity: PubChem BioAssay, Johns Hopkins Ion Channel Center
# Shown are actives, neighbours in structure and some others; about 2.9% of the full set was active somewhere.
# TRPC6 inhibitor – blocks the mouse TRPC6 cation channel. 310,000 tested, 1.1% active. HEK293-TRPC6, membrane potential dye, ACh-evoked depolarization; hits give low values. Q61143. AID 2553. B-score at 10 µM;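 active = B-score under library mean minus 3 SD, initial fluorescence not abnormally high, positive integrated signal ratio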;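 also: B-score derived from integrated fluorescence ratio over the kinetic read; more negative B-score means stronger inhibition of depolarization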
# TRPC4 potent – allosteric potentiators of mouse TRPC4 channel; 310,000 tested, 0.42% active; HEK293 TRPC4beta/mu-opioid, DAMGO EC20, Fluo-4 Ca2+ flux; hits give high values; B-score at 10 µM; AID 2227;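 active = B-score of calcium response area above 5 SD of library B-scores, with initial fluorescence ratio within 5 SD of library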;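 also: B-score of integrated fluorescence ratio over time as area under calcium response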
# TRPC4 inh – blocks the mouse TRPC4 cation channel; HEK293 TRPC4beta/mu-opioid, DAMGO-evoked Fluo4 calcium flux; hits give low values; B-score at 10 µM; 300,000 tested, 0.39% active; AID 2247;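 active = B-score over 3 SD under the library average, no early fluorescence shift, positive overall ratio signal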
#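 Material: HEK293 cells with stable TRPC4beta plus mu-opioid receptor expression; probe or stimulus: DAMGO in two steps, submaximal then maximal; technique: Fluo4 calcium fluorescence by kinetic imaging, 5 s 1 Hz baseline; measure: integrated fluorescence ratio relative to baseline, converted to per-well B score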
# TRPC6 activator – activates the mouse TRPC6 cation channel | Q61143 | HEK293-TRPC6 membrane potential dye fluorescence; hits give high values | B-score at 10 µM | 310,000 tested, 0.13% active | AID 2550;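 active = B-score of the integrated fluorescence ratio above library mean plus 3 SD, and starting fluorescence ratio within library mean plus 5 SD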;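 also: higher score means more depolarization so channel activation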
# Kir21 inh – Kir2.1 (mouse) channel inhibition; AID 1672; P35561; HEK293-Kir2.1, FluxOR thallium flux fluorescence; hits give low values; 310,000 tested, 0.85% active; B-score at 10 µM;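 active = fluorescence ratio B-score at or below minus 3 SD of library scores, with starting-brightness B-score within 2 SD, cut at about -4.2 in these data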;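 also: channel flux triggered by added potassium and thallium sulfate stimulus; B-score of peak minus minimum fluorescence over baseline after thallium stimulus; more negative B-score means stronger Kir2.1 block with less thallium influx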
# TRPC4 act – opens the mouse TRPC4 cation channel. HEK293 TRPC4beta/mu-opioid, Fluo4 calcium fluorescence; hits give high values. B-score at 10 µM. 310,000 tested, 0.49% active;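 active = B-score above 5 SD of library B-scores, and initial fluorescence ratio not above library mean plus 5 SD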;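 also: positive B-score marks a calcium rise read as TRPC4 activation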
#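 Material: HEK293 stable line with TRPC4beta plus mu-opioid receptor; technique: Fluo4 calcium-sensitive dye fluorescence, kinetic, 1 Hz baseline; timing: Fluo4 dye loading 45 min at room temperature, 110 s recording; controls: assay buffer as low control, maximal DAMGO as high control; read-out: integrated baseline-normalised fluorescence ratio, converted to per-well B score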
# hERG inh – counter-screen for Kir2.1 inhibitors: effect on human hERG | hERG-expressing cells, thallium flux | 320 tested, 20% active | inhibition, % at 10 µM | shares compounds with Kir21 inh;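 also: host cells are CHO cells stably expressing hERG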
# KCNK9 inh – human KCNK9 off-target activity of Kir2.1 blockers | shares compounds with Kir21 inh | 320 tested, 5% active | inhibition, % at 10 µM | KCNK9-expressing cells, ion flux inhibition
# Kir21 ephys inh – mouse Kir2.1 inward rectifier channel inhibition; shares compounds with Kir21 inh; Kir2.1 cells, automated patch-clamp current inhibition; inhibition, % at 25 µM; 320 tested, 71% active
# TRPC4 sel inh 2 – second selectivity test of TRPC6 inhibitors: effect on mouse TRPC4. HEK293 TRPC4/MOR, membrane potential dye fluorescence; channel activated by saturating DAMGO dose. AID 2776. shares compounds with TRPC6 inhibitor. inhibition, % at 10 µM. 920 tested, 42% active;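 active = compounds whose fluorescence signal differed from control wells by over 3 SD, either direction, in both duplicate plates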
# TRPC4 spec – tests whether TRPC6 inhibitors also affect mouse TRPC4; shares compounds with TRPC6 inhibitor; HEK293 TRPC4/mu-opioid, membrane potential fluorescence; 920 tested, 61% active; activity change, negative = inhibition, % at 10 µM;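 active = rise or fall in signal beyond 3 SD of buffer-only wells in both replicate plates, either sign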;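 also: integrated kinetic ratio of fluorescence range over baseline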
# HEK293 MPD ctr 2-1 – parental HEK293 nonspecific activity of TRPC6 inhibitors, second screen. shares compounds with TRPC6 inhibitor. parental HEK293 membrane potential dye fluorescence; maximal acetylcholine challenge after compound addition. signal change vs control, % at 10 µM. 920 tested, 31% active;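 active = membrane potential signal moving either way by over 3 SD of the maximum-effect control, in both duplicate plates, meaning non-specific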
# HEK293 MPD ctr-1 – counter-screen for TRPC6 inhibitors: effect in parental HEK293 cells; parental HEK293 membrane potential dye fluorescence; membrane potential signal change, % at 10 µM; 920 tested, 60% active; shares compounds with TRPC6 inhibitor;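 active = membrane potential signal shifting up or down by more than 3 SD of buffer-only wells, on both duplicate plates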
# HEK293 MPD ctr-2 – parental HEK293 nonspecific activity of TRPC6 modulators; shares compounds with TRPC6 inhibitor; membrane potential signal change, % at 10 µM; AID 488924; 2,400 tested, 51% active; membrane potential dye fluorescence;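 active = membrane potential signal moves up or down beyond 5 SD from buffer-only wells, on both duplicate plates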
# HEK293 MPD ctr 2-2 – parental HEK293 nonspecific activity of TRPC6 modulators, second screen. 2,400 tested, 14% active. shares compounds with TRPC6 inhibitor. AID 488926. inhibition, % at 10 µM. membrane potential dye fluorescence; after compound, maximal acetylcholine stimulation;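 active = membrane potential signal drops by more than 5 SD from the mean control signal, in both duplicate plates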;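 also: plate controls were acetylcholine ECmax control wells for no effect and buffer only wells for full effect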
# TRPC4 ctr mod – tests whether TRPC6 modulators also affect mouse TRPC4 | 2,400 tested, 69% active | shares compounds with TRPC6 inhibitor | percent change from control (negative = decrease, positive = increase), % at 10 µM | HEK293 TRPC4/mu-opioid, membrane potential fluorescence;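 active = membrane potential signal moved up or down beyond 5 SD of buffer control wells, in both duplicate plates, actives on both sides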;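 also: plate controls were assay buffer wells for no effect and DAMGO maximal-effect wells for full effect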
# TRPC4/MOR inh 2 – mouse TRPC4 off-target activity of TRPC6 modulators, second screen | 2,400 tested, 55% active | AID 488928 | shares compounds with TRPC6 inhibitor | inhibition, % at 10 µM | HEK293 TRPC4/mu-opioid, membrane potential dye fluorescence; stimulated with maximal-effect DAMGO;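 active = drop in membrane potential signal beyond 5 SD of the control wells in both duplicate plates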;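 also: TRPC4 counter screen for TRPC6 hits run under conditions tuned for TRPC6 not TRPC4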
# TRPC6 inh conf – mouse TRPC6 inhibitor confirmation. shares compounds with TRPC6 inhibitor. HEK293-TRPC6, membrane potential dye, ACh-evoked depolarization. inhibition, % at 10 µM. 3,300 tested, 43% active. AID 488960;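 active = fluorescence ratio falls more than 5 SD below the full-stimulation control mean, in both duplicate runs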;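 also: integrated fluorescence ratio of peak minus minimum over baseline after agonist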
# TRPC6 act conf – mouse TRPC6 activator confirmation; shares compounds with TRPC6 inhibitor; 2,800 tested, 11% active; HEK293-TRPC6 membrane potential dye fluorescence, FDSS; AID 488961; activation, % at 10 µM;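 active = ratio signal rise beyond 5 SD above unstimulated control wells' mean, seen in both duplicate runs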;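 also: plate controls were buffer EC0 wells for no effect and acetylcholine ECmax response for full effect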
# * marks the source's active call; other numbers are inactive results; i = inactive; · = no result shown. Unless noted, no rule for the calls is given here.
SMILES,TRPC6 inhibitor,TRPC4 potent,TRPC4 inh,TRPC6 activator,Kir21 inh,TRPC4 act,hERG inh,KCNK9 inh,Kir21 ephys inh,others
CCC1=NN(C(=O)COc2ccccc2)C(O)(c2ccncc2)C1 (stereo not drawn),i,i,i,i,2.35,i,·,·,·,
COc1ccc(C2N(C(=O)CN3CCCC3)CCCN2S(=O)(=O)c2ccccc2)cc1 (stereo not drawn),i,i,i,i,-0.12,i,·,·,·,
Nc1ncc2c(n1)-c1ccccc1CC2,i,i,i,i,-0.43,i,·,·,·,
CCn1ccnc1CNCc1cn(-c2cc(C)ccc2C)nc1-c1ccccc1,i,i,i,i,-1.21,i,·,·,·,
Cc1ccc(Nc2cc(C)nc3c(C)cccc23)cc1,-6.8*,i,-7*,i,-8.7*,i,i,i,61.4%*,TRPC4 sel inh 2=20.5%*;TRPC4 spec=i;HEK293 MPD ctr 2-1=22.0%*;HEK293 MPD ctr-1=-196.5%*;TRPC6 inh conf=98.0%*;TRPC6 act conf=i
CC1CCCN(CCCNC(=O)c2coc3nc4ccccc4nc23)C1 (stereo not drawn),i,i,i,i,-0.02,i,·,·,·,
N=c1c(S(=O)(=O)c2ccccc2)cc2c(=O)n3ccccc3nc2n1CCCN1CCOCC1,-5.45*,i,i,i,-1.14,i,·,·,·,HEK293 MPD ctr-2=-142.5%*;HEK293 MPD ctr 2-2=i;TRPC4 ctr mod=-41.0%*;TRPC4/MOR inh 2=51.0%*;TRPC6 inh conf=50.0%*;TRPC6 act conf=i
Cc1c(Cl)cccc1Nc1nc(NCCO)c2ccccc2n1,-6.9*,i,i,i,-9.54*,i,i,i,31.1%*,TRPC4 sel inh 2=51.0%*;TRPC4 spec=i;HEK293 MPD ctr 2-1=i;HEK293 MPD ctr-1=i;TRPC6 inh conf=i;TRPC6 act conf=i
O=C(NCC(c1ccco1)N1CCc2ccccc2C1)c1ccc(F)cc1 (stereo not drawn),i,i,i,i,0.36,i,·,·,·,
CCCCCCC1C(C#N)=C(N)OC2=C1C(=O)CC(C)(C)C2 (stereo not drawn),i,i,i,i,-0.36,i,·,·,·,
CC(C)N(Cc1ccccc1)S(=O)(=O)c1ccc(Cl)nc1,i,i,i,i,-6.94*,i,i,i,32.8%*,
O=C(c1ccccc1)c1ccc(OCC(O)CNCc2ccc(F)cc2)cc1 (stereo not drawn),i,i,i,i,-9.22*,i,60.0%*,i,64.9%*,
S=C(NCc1ccc(Cl)cc1)N1CCN(c2ccccn2)CC1,i,i,i,i,2.64,i,·,·,·,
COC(=O)c1ccccc1NC(=O)C1CCN(c2ncnc3c2nc2n3CCCCC2)CC1,i,i,i,i,-2.28,i,·,·,·,
COc1ccc(CCN2CCCC(CN(C)Cc3cccc(OC)c3)C2)cc1 (stereo not drawn),i,i,i,i,-9.49*,i,i,i,37.1%*,
COc1ccccc1CNCc1ccc(OC)c2ccccc12,-6.15*,i,-7*,i,-8.14*,i,i,i,42.3%*,HEK293 MPD ctr-2=265.0%*;HEK293 MPD ctr 2-2=i;TRPC4 ctr mod=64.0%*;TRPC4/MOR inh 2=70.0%*;TRPC6 inh conf=52.0%*
COc1cccc(OC)c1OCCOc1ccccc1OC(C)C,i,i,i,i,-11.1*,i,i,i,42.5%*,
Cc1ccc(NC(=O)c2ccc(Cn3cc(Cl)cn3)o2)c(C)c1,i,i,i,i,-10*,i,i,i,50.6%*,
CC(NC(=O)CCC(=O)c1ccccc1)c1ccc(F)cc1 (stereo not drawn),i,i,i,i,-0.61,i,·,·,·,
NC(=O)C1=C[C@H](c2ccc(Br)cc2)C[C@H](OCc2ccc(CO)cc2)O1,i,i,i,i,-7.06*,i,i,i,22.7%*,
O=C(NCC(=O)N1CCN(c2ccccc2O)CC1)c1cccs1,i,i,i,i,0.29,i,·,·,·,
COc1ccccc1/C=C(\NC(=O)c1ccccc1)C(=O)NCc1ccco1,i,i,i,i,3.92,i,i,i,i,
CSc1ccc(CN2CCC(CO)(CCOc3ccccc3)CC2)cc1,i,i,i,i,-5.84*,i,73.0%*,i,7.3%*,
O=C(NCC(O)c1ccc([N+](=O)[O-])cc1)c1cccc(S(=O)(=O)N2CCCC2)c1 (stereo not drawn),i,i,i,i,1.14,i,·,·,·,
COc1cc(CNCc2ccccn2)ccc1OCC(N)=O,i,i,i,i,2.09,i,·,·,·,
Cc1ccc(Nc2c(-c3ccc(N(C)C)cc3)nc3ncccn23)cc1,i,i,i,i,-1.52,i,·,·,·,
